According to PMC5896666 (Drug Design, Development and Therapy, 2018):

Key:
caspase-3 = assay: Caspase-3 activity measurement in cell lysates; assay type: cell-based, human; details: EJ cells, 1.0 μM, 24 h, vs control and TAT-treated cells
Summary of the method: (§1)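 EJ cells treated for 24 h with 1.0 μM test compound. Lysates were mixed with buffer containing pNA substrate added at 2 mM: Ac-DEVD-pNA for caspase-3, Ac-LEHD-pNA for caspase-9. Incubated 4 h at 37 °C in the dark, then absorbance read at 405 nm. Activity given as ratio of treated to untreated control cells.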

Bax = assay: Western blotting analysis of Bax; assay type: cell-based, human; details: EJ cells, 1.0 μM, 24 h
Summary of the method: (§2)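 EJ cells received 1.0 μM test compound for 24 h, with or without 2 h pretreatment with 5 mM NAC. Lysed in RIPA with protease inhibitor; 30 μg protein (BCA) run on 10–12% SDS-PAGE and moved to PVDF. Blocked 30 min at room temperature in TBS, 0.1% Triton X-100, 5% milk. Primary antibody overnight at 4 °C, HRP secondary 1 h, ECL detection. GAPDH loading control.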

[1] = test system: human immortalized uroepithelium cell line SV-HUC-1; assay: Cell viability MTT assay; assay type: cell-based; details: SV-HUC-1 normal uroepithelium cells
Summary of the method: (§3)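 Cells seeded at 5×10^3 per well: EJ in RPMI 1640, SV-HUC-1 in F-12K, both with 10% FBS. Test compound came from 25 mmol/L DMSO stock diluted in serum-free medium or PBS. Series run at graded concentrations for 24 h, or at 1.0 μM over varying times. MTT added for 4 h at 37 °C, formazan dissolved in DMSO, A570 read. Viability relative to untreated (100%); ≥3 repeats.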

EJ cells [2] = assay: EdU incorporation assay; assay type: cell-based, human; details: 1.0 μM, 24 h, then 50 μM EdU 4 h
Summary of the method: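 EJ cells at 5×10^3 per well treated 24 h with 1.0 μM test compound, washed, then labelled with 50 μM EdU for 4 h at 37 °C in the dark. Fixed in 4% formaldehyde 15 min at room temperature, permeabilised in 0.5% Triton X-100 20 min. Apollo cocktail 30 min, Hoechst 33342 30 min, fluorescence microscopy. Mean ± SD of triplicates.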

[3] = Equilibrium solubility assay; assay type: physicochemical; details: shake-flask, distilled water pH 7.0, 37°C, UV spectrophotometry; stayed at this level for 6-24 h
EJ cells [4] = assay: Colony-formation assay; assay type: cell-based, human; details: 1.0 μM, 24 h, then 10 days growth
Summary of the method: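 EJ cells at 1×10^6 per well given 1.0 μM test compound for 24 h. Harvested and replated at 5×10^2 cells per well in fresh 10% FBS medium, then grown 10 days. Colonies fixed, stained with 1% crystal violet in 10% methanol and counted blinded under a microscope. Mean ± SD of triplicates.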

[5] = test system: ROS production in EJ cells; assay: Intracellular reactive oxygen species detection; assay type: cell-based, human; details: 1.0 μM, 24 h, DCFH-DA, fluorescence microplate reader
Summary of the method: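 EJ cells, with or without 2 h pretreatment with 5 mM NAC, were given 1.0 μM test compound for 24 h. After PBS washes, loaded with 10 μM DCFH-DA for 30 min at 37 °C and washed again. Imaged by fluorescence microscopy and quantified on a plate reader (ex 485/em 520 nm). Values given as percent of control.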

EJ cells [6] = assay: AO/EB dual staining, morphological assessment of apoptotic cells; assay type: cell-based, human; details: 1.0 μM, 24 h, mean ± SD
Summary of the method: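 EJ cells (RPMI 1640, 10% FBS, 37 °C, 5% CO2) exposed to 1.0 μM test compound for 24 h, then trypsinised, pelleted and PBS-washed. Stained with 100 μg/mL AO and 100 μg/mL EB for 10 min at 4 °C in the dark. Scored by fluorescence microscopy for nuclear condensation and shrinkage. Apoptotic rate = apoptotic cells/total counted. Mean ± SD of triplicates.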

caspase-9 = assay: Caspase-9 activity measurement in cell lysates; assay type: cell-based, human; details: EJ cells, 1.0 μM, 24 h, vs control and TAT-treated cells
Summary of the method: as §1

EJ cells [7] = assay: Annexin V-FITC/PI staining flow cytometry of apoptosis; assay type: cell-based, human; details: for Percentage of apoptotic cells (Annexin V-FITC/PI flow cytometry) / Effect of caspase inhibitors on induced apoptosis: 1.0 μM, 24 h; for Percentage of apoptotic cells (Annexin V-FITC/PI flow cytometry): mean ± SD; for Effect of caspase inhibitors on induced apoptosis: with 20 μM Z-LEHD-FMK or z-DEVD-fmk (Ac-DEVD-CHO)
Summary of the method: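 EJ cells were seeded at 1×10^6 per well, left overnight, then given 1.0 μM test compound for 24 h. Some wells also received 20 μM caspase-3 (Ac-DEVD-CHO) or caspase-9 (Z-LEHD-FMK) inhibitor, or a 2 h pretreatment with 5 mM NAC. Harvested cells were stained with Annexin V-FITC/PI and read by flow cytometry for percent apoptotic cells. Mean ± SD of triplicates.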

Bcl-2 = assay: Western blotting analysis of Bcl-2; assay type: cell-based, human; details: EJ cells, 1.0 μM, 24 h
Summary of the method: as §2

[8] = test system: human bladder cancer EJ cell line; assay: Cell viability MTT assay; assay type: cell-based
Summary of the method: as §3

Compound | Caspase-3 activity (caspase-3) | Bax expression level (Bax) | Effect on cell viability [1] | Number of EdU+ cells (EJ cells [2]) | Stirring time at which solubility reached its peak [3] | Colony growth (EJ cells [4]) | ROS production [5] | Percentage of apoptotic cells (AO/EB) (EJ cells [6]) | Caspase-9 activity (caspase-9) | Percentage of apoptotic cells (Annexin V-FITC/PI flow cytometry) (EJ cells [7]) | Effect of caspase inhibitors on induced apoptosis (EJ cells [7]) | Bcl-2 protein level (Bcl-2) | Concentration inducing clear cytotoxic effects ([8]; EJ cells, MTT) | IC50 ([8]; Homo sapiens, EJ, 24 h, read-out: 50% inhibitory concentration (IC50)) | Effect on apoptosis, NAC treatment alone (EJ cells [7]; 5 mM NAC in the absence of GA and GA-TAT)
CC(C)=CCC[C@]1(C)C=Cc2c(O)c3c(c(CC=C(C)C)c2O1)O[C@]12C(=C[C@@H]4C[C@H]1C(C)(C)O[C@@]2(C/C=C(/C)C(=O)N[C@@H](CS)C(=O)N[C@@H](Cc1ccc(O)cc1)C(=O)NCC(=O)N[C@@H](CCCNC(=N)N)C(=O)N[C@@H](CCCCN)C(=O)N[C@@H](CCCCN)C(=O)N[C@@H](CCCNC(=N)N)C(=O)N[C@@H](CCCNC(=N)N)C(=O)N[C@@H](CCC(N)=O)C(=O)N[C@@H](CCCNC(=N)N)C(=O)N[C@@H](CCCNC(=N)N)C(=O)N[C@@H](CCCNC(=N)N)C(=O)O)C4=O)C3=O [GA-TAT] | further enhanced | upregulated | nearly unaffected | markedly less | 4 h | further reduced | significantly higher | 42.15%±5.23% | further enhanced | 46.4%±4.86% | partially inhibited | downregulated |  |  | 
CC(C)=CCC[C@]1(C)C=Cc2c(O)c3c(c(CC=C(C)C)c2O1)O[C@]12C(=C[C@@H]4C[C@H]1C(C)(C)O[C@@]2(C/C=C(/C)C(=O)O)C4=O)C3=O [GA, Gambogic acid] | increased | upregulated | nearly unaffected | significantly reduced |  | significantly decreased | substantially increased | 19.18%±4.35% | increased | 21.3%±2.27% | completely suppressed | not affected | 1000 nM | 4.95 µM | 
CC(=O)N[C@@H](CS)C(=O)O [NAC, N-acetyl-L-cysteine] |  |  |  |  |  |  |  |  |  |  |  |  |  |  | did not significantly affect apoptosis
